# Experimental data as given in ChEMBL document CHEMBL1145780, “Evaluation of the first cytostatically active 1-aza-9-oxafluorenes as novel selective CDK1 inhibitors with P-glycoprotein modulating properties” (J Med Chem, 2003).
# Legend:
# IGROV-1 = assay: Inhibition of ovarian cancer IGROVI cell proliferation; type: functional; conditions: Homo sapiens
# How it was run: (§1)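 NCI in vitro antitumour screen across 60 human tumour cell lines, run as a sulforhodamine B protein cytotoxicity assay. Values are log GI50, mean of two determinations. The panel mean-graph midpoint (MG_MID) summarises all 60 lines, and the ovarian IGROV1 line is reported individually.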
# [1] = biological target: Cyclin-dependent kinase 1/cyclin B (Homo sapiens, UniProt P06493+P14635+Q8WWL7+O95067); assay: Inhibition of Cyclin-dependent kinase 1-cyclin B from M phase starfish (Marthasterias glacialis) oocytes (inactive); type: cell-based, Asteroidea; conditions: oocyte
# [2] = biological target: Cyclin-dependent kinase 5/CDK5 activator 1 (Homo sapiens) (UniProt Q00535+Q15078); assay: Inhibition of Cyclin-dependent kinase 5 (CDK5) at 10 uM; type: protein-complex assay
# How it was run: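 Recombinant GST-tagged mammalian CDK5 and p25 mixed in equal amounts and purified. Assayed in the same homogenization buffer as CDK1/cyclin B (Mops pH 7.2, Mg2+, EGTA, DTT, phosphatase inhibitors) at 30 °C with 15 μM final ATP for 10 min. Phosphate incorporation measured with blanks subtracted. Percent inhibition at 10 μM test concentration, mean of two determinations.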
# Tumor Cell line = assay: Cytostatic activity in performed screen of NCI 60 cell lines, mean graph midpoint; type: functional; conditions: Homo sapiens; how it was run: as §1
# [3] = biological target: Cyclin-dependent kinase 1/cyclin B (Homo sapiens, UniProt O95067+P06493+P14635+Q8WWL7); assay: Inhibition of Cyclin-dependent kinase 1-cyclin B from M phase starfish (Marthasterias glacialis) oocytes; type: cell-based, Asteroidea, Oocyte
# [4] = biological target: T1, ATP-dependent translocase ABCB1 (Homo sapiens, UniProt P08183); assay: Inhibition of membrane efflux pump P-glycoprotein at 7 uM; type: functional
# How it was run: (§2)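 Rhodamine 123 uptake in L5178Y mouse T-cell lymphoma parental cells and the L5178YvMDR subline transfected with human MDR-1, at 2 × 10⁶ cells/mL in serum-free McCoy's 5A. Cells were preincubated with compound at room temperature, then given 5.2 μM rhodamine 123 (final) for 20 min at 37 °C and washed twice in PBS. Fluorescence of 1 × 10⁴ cells was read by flow cytometry. R = (MDR treated/untreated)/(parental treated/untreated), mean of two determinations.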
# [5] = biological target: T1, ATP-dependent translocase ABCB1; assay: Inhibition of P-glycoprotein, MDR-1, expressed in mouse T-cell lymphoma cell line at 70 uM; type: functional, cell-based; how it was run: as §2
# Chain of Cyclin-dependent kinase 5/CDK5 activator 1 (Homo sapiens) (Q00535 whole entry): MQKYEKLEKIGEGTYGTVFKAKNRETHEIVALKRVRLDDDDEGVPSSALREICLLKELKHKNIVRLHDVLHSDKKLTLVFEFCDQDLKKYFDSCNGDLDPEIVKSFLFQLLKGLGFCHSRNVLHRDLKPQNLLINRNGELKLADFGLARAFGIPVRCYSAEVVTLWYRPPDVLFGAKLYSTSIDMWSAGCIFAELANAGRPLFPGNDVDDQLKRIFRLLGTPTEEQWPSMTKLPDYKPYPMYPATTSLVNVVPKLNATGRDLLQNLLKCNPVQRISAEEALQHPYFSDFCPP
# Chain of Cyclin-dependent kinase 5/CDK5 activator 1 (Homo sapiens) (Q15078 99-307 partner limits assumed): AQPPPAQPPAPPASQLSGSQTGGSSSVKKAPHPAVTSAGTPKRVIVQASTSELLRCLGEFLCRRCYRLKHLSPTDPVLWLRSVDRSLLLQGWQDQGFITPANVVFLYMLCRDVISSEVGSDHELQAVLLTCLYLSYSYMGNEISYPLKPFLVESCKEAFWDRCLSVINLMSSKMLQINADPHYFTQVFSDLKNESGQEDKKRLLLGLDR
# T1 sequence (P08183 whole entry): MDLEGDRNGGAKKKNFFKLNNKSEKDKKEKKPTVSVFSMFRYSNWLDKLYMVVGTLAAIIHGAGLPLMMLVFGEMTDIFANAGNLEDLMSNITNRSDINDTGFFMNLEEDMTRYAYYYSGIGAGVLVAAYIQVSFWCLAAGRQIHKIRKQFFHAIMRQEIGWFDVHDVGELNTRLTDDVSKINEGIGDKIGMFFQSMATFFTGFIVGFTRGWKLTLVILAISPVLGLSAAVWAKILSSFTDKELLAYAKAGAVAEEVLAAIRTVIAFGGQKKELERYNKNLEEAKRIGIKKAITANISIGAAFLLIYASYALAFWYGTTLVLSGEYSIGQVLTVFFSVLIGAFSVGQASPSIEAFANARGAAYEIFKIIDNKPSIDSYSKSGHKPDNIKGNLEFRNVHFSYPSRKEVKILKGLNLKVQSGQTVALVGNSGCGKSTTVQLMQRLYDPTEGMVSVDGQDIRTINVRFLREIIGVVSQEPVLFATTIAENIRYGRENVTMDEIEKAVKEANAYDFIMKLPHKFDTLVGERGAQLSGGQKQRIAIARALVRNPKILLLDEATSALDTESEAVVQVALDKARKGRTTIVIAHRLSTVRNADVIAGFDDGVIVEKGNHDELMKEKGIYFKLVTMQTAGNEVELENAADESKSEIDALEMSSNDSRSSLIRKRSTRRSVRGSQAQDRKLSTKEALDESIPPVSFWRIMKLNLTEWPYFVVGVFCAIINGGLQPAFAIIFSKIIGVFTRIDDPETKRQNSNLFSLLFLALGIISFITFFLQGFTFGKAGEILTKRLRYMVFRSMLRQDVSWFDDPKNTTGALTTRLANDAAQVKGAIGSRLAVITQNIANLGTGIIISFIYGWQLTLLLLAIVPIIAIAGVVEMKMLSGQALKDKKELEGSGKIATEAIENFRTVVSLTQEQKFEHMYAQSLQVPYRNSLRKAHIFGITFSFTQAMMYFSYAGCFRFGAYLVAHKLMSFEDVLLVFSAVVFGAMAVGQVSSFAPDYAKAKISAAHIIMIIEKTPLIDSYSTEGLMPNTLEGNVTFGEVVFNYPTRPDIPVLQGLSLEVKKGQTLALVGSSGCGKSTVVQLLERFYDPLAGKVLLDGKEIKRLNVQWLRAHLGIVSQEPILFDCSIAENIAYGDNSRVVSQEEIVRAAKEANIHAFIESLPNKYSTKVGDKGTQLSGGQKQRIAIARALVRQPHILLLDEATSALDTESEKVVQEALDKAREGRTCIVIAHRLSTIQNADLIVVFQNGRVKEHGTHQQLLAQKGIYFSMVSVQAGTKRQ
# Chain of Cyclin-dependent kinase 1/cyclin B (Homo sapiens, UniProt P06493+P14635+Q8WWL7+O95067) (P06493 whole entry): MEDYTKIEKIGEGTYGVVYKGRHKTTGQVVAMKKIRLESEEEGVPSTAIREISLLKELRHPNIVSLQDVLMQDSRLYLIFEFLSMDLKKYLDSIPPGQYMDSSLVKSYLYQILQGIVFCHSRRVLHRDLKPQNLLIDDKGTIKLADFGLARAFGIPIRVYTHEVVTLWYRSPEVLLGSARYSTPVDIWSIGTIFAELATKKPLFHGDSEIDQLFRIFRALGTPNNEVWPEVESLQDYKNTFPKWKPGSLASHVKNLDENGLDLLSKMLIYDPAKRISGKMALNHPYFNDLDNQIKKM
# Chain of Cyclin-dependent kinase 1/cyclin B (Homo sapiens, UniProt P06493+P14635+Q8WWL7+O95067) (P14635 whole entry): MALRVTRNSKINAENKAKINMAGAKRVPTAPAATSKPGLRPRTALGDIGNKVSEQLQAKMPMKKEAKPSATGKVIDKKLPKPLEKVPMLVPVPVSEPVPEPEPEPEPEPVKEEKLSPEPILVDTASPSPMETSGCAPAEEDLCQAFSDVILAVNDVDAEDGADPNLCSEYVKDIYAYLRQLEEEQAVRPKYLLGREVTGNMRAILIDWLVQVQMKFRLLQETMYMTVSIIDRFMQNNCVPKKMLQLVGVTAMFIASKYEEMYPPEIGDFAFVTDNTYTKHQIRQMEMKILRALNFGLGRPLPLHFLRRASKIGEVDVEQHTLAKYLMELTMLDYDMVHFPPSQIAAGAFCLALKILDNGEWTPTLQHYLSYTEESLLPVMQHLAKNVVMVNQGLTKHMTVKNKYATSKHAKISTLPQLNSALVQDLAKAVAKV
# Chain of Cyclin-dependent kinase 1/cyclin B (Homo sapiens, UniProt P06493+P14635+Q8WWL7+O95067) (Q8WWL7 whole entry): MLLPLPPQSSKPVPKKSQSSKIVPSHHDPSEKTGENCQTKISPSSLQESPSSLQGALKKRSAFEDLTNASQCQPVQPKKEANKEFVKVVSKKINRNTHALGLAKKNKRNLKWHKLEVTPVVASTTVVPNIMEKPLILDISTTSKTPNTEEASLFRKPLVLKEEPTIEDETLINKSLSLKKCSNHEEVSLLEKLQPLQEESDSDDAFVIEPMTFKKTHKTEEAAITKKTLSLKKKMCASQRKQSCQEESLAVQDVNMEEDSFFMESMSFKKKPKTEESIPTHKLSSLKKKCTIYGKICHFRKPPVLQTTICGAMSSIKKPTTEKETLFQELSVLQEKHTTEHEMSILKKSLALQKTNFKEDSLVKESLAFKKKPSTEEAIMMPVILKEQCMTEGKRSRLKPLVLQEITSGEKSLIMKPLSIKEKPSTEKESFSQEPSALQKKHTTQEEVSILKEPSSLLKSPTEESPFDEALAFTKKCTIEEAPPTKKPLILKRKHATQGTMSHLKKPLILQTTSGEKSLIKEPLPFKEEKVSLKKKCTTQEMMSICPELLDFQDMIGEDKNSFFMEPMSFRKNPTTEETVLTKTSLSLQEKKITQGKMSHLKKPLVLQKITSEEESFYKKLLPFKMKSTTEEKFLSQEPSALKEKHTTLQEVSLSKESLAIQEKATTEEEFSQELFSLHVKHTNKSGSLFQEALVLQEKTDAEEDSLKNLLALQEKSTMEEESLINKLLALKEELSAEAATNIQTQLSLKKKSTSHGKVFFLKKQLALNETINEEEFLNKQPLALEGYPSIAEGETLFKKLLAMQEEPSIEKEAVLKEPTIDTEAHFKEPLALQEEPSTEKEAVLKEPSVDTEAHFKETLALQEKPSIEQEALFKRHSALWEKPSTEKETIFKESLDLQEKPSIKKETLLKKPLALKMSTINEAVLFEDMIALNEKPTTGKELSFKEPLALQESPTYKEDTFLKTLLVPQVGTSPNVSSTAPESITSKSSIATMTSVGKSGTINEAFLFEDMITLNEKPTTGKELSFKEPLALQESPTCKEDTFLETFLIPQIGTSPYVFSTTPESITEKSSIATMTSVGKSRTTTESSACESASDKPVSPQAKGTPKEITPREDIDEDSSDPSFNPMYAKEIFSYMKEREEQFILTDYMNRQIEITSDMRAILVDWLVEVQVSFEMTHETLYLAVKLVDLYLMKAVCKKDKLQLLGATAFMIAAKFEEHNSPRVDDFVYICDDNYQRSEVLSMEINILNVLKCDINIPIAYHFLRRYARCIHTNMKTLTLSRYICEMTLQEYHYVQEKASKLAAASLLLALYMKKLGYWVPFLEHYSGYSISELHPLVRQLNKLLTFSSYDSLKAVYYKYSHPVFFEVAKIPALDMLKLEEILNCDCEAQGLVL
# Chain of Cyclin-dependent kinase 1/cyclin B (Homo sapiens, UniProt P06493+P14635+Q8WWL7+O95067) (O95067 whole entry): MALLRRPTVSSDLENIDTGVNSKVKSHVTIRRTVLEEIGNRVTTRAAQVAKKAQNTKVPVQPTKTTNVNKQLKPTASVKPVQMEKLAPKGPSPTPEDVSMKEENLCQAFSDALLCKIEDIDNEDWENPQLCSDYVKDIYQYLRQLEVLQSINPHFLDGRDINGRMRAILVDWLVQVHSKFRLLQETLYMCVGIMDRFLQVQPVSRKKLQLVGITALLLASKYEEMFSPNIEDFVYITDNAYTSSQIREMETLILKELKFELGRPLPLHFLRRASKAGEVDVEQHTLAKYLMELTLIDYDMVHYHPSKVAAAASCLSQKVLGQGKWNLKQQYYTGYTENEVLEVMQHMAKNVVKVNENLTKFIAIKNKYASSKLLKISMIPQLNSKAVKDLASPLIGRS
# Chain of Cyclin-dependent kinase 1/cyclin B (Homo sapiens, UniProt O95067+P06493+P14635+Q8WWL7) (P06493 whole entry): as the sequence (P06493 whole entry) above
# Chain of Cyclin-dependent kinase 1/cyclin B (Homo sapiens, UniProt O95067+P06493+P14635+Q8WWL7) (P14635 whole entry): as the sequence (P14635 whole entry) above
# Chain of Cyclin-dependent kinase 1/cyclin B (Homo sapiens, UniProt O95067+P06493+P14635+Q8WWL7) (Q8WWL7 whole entry): as the sequence (Q8WWL7 whole entry) above
# Chain of Cyclin-dependent kinase 1/cyclin B (Homo sapiens, UniProt O95067+P06493+P14635+Q8WWL7) (O95067 whole entry): as the sequence (O95067 whole entry) above
IC50 [1],inhibition [2] [%],IC50 [3] [µM],Inhibitory activity ratio [4],Inhibitory activity ratio [5],Compound,GI50 (IGROV-1) [µM],GI50 (Tumor Cell line) [µM]
Not Active,10,,,,CC(=O)c1cnc2oc3ccc(O)cc3c2c1C,> 100,> 100
Not Active,3,,1.18,4.77,CCOC(=O)c1cnc2oc3ccc(O)cc3c2c1C,79.4,79.4

# The next lines start with the compound.
Compound,IC50 [1],inhibition [2] [%],IC50 [3] [µM],Inhibitory activity ratio [4],Inhibitory activity ratio [5],GI50 (IGROV-1) [µM],GI50 (Tumor Cell line) [µM]
CC(=O)c1cnc2oc3ccc(O)cc3c2c1-c1ccccc1,,15,4.2,1.26,6.74,5.01,31.6
CCOC(=O)c1cnc2oc3ccc(OC(C)=O)cc3c2c1-c1ccccc1,,,,,,> 100,
CCOC(=O)c1cnc2oc3ccc(O)cc3c2c1-c1ccccc1,,6,28.8,9.5,9.14,2.51,31.6
